Measurements taken from ChEMBL document CHEMBL4706642, “Discovery of a Potent Dual Inhibitor of Acetylcholinesterase and Butyrylcholinesterase with Antioxidant Activity that Alleviates Alzheimer-like Pathology in Old APP/PS1 Mice” (J Med Chem, 2021).
Activity calls are given as the source filed them.

Key:
[1] = Permeability of the compound in PBS/EtOH buffer (70:30) by PAMPA-BBB assay; assay type: ADME; conditions: read-out: permeability
Procedure, shortened: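 PAMPA-BBB permeability, reported as Pe in 10⁻⁶ cm s⁻¹, with CNS+ defined as Pe > 5.1. Mean ± SD of three experiments, each in triplicate.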

[2] = Antioxidant activity assessed as DPPH radical scavenging activity incubated for 30 mins under dark condition by UV-Vis spectrophotometric analysis; assay type: functional
[3] = molecular target: Beta-secretase 1 (Homo sapiens) (UniProt P56817); assay: Inhibition of recombinant human BACE-1 at 1 uM using methoxycoumarin-Ser-Glu-Val-Asn-Leu-Asp-Ala-Glu-Phe-Lys-dinitrophenyl as substrate preincubated for 1 hr followed by substrate addition and measured after 15 mins by fluorescence based assay relative to control; conditions: time 75.0 min
Cholinesterase [4] = molecular target: T1, Cholinesterase (Homo sapiens, UniProt P06276); assay: Inhibition of human serum BChE using butyrylthiocholineiodide as substrate preincubated for 20 mins followed by substrate addition by Ellman's method; assay type: cell-free
Procedure, shortened: (§1)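 Enzyme was 0.02 U/mL human recombinant AChE or human serum BChE. Non-enzymatic hydrolysis was corrected. IC50 came from a % inhibition vs log[I] regression. Selectivity = IC50 hBChE/IC50 hAChE. Mean ± SEM of ≥2 experiments, each in duplicate/triplicate.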

Acetylcholinesterase = Acetylcholinesterase (Homo sapiens, UniProt P22303); assay: Inhibition of recombinant human AChE using acetylthiocholineiodide as substrate preincubated for 20 mins followed by substrate addition by Ellman's method; procedure, shortened: as §1
[5] = Selectivity index, ratio of IC50 for human serum BChE using butyrylthiocholineiodide as substrate to IC50 for recombinant human AChE using acetylthiocholine iodide as substrate
Procedure, shortened: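 Ellman spectrophotometric assay in 0.1 M phosphate buffer, pH 8.0, with 340 μM DTNB. Enzyme was 0.02 U/mL human recombinant AChE or human serum BChE. […] Then 550 μM ATCh or BTCh was added, and A412 was followed for 210 s. Non-enzymatic hydrolysis was corrected. IC50 came from a % inhibition vs log[I] regression. Selectivity = IC50 hBChE/IC50 hAChE. Mean ± SEM of ≥2 experiments, each in duplicate/triplicate.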

[6] = Drug concentration in wild type C57BL6 mouse plasma at 2 mg/kg, ip thrice a week for 2 weeks observed after 4 hrs post last dose by HPLC/MS/MS analysis; conditions: in vivo
[7] = Drug concentration in wild type C57BL6 mouse brain at 2 mg/kg, ip thrice a week for 2 weeks observed after 4 hrs post last dose by HPLC/MS/MS analysis; conditions: in vivo
[8] = molecular target: Beta-secretase 1 (Homo sapiens) (UniProt P56817); assay: Inhibition of recombinant human BACE-1 at 5 uM using methoxycoumarin-Ser-Glu-Val-Asn-Leu-Asp-Ala-Glu-Phe-Lys-dinitrophenyl as substrate preincubated for 1 hr followed by substrate addition and measured after 15 mins by fluorescence based assay relative to control; conditions: time 75.0 min
[9] = molecular target: Acetylcholinesterase (Electrophorus electricus) (UniProt O42275); assay: Displacement of propidium iodide from PAS-region of electric eel AChE assessed as decrease in fluorescence intensity at 4 to 92 uM by spectrofluorimetric analysis relative to control; design: scale not given: the % may be the effect or the level left; conditions: dose 4-92 µM
Procedure, shortened: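 Back-titration fluorescence assay using electric eel AChE (type VI-S). Inhibitor was added in successive aliquots from a MeOH stock. Emission was read at 602 nm with excitation at 535 nm, after subtracting blanks. […] Three independent experiments.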

Cholinesterase [10] = molecular target: T1, Cholinesterase; assay: Inhibition of human serum BChE at 100 uM using butyrylthiocholineiodide as substrate preincubated for 20 mins followed by substrate addition by Ellman's method relative to control; assay type: cell-free

T1 sequence (P06276 whole entry): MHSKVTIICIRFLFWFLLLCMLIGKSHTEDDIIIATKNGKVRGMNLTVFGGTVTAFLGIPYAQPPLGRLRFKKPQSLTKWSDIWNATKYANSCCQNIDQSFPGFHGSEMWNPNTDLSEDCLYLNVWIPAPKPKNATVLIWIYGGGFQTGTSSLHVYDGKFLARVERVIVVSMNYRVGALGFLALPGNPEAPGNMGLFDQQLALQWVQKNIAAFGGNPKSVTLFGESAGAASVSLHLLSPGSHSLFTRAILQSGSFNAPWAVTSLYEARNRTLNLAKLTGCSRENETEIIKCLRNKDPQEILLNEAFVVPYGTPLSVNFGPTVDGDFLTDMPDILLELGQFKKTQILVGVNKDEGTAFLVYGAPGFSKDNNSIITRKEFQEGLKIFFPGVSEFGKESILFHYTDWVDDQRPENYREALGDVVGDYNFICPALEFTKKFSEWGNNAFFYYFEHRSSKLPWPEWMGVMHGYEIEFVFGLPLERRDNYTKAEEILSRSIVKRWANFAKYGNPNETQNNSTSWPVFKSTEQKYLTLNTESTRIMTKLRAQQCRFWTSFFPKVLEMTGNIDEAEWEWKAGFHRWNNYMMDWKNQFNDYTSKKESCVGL
Sequence of Acetylcholinesterase (P22303 whole entry): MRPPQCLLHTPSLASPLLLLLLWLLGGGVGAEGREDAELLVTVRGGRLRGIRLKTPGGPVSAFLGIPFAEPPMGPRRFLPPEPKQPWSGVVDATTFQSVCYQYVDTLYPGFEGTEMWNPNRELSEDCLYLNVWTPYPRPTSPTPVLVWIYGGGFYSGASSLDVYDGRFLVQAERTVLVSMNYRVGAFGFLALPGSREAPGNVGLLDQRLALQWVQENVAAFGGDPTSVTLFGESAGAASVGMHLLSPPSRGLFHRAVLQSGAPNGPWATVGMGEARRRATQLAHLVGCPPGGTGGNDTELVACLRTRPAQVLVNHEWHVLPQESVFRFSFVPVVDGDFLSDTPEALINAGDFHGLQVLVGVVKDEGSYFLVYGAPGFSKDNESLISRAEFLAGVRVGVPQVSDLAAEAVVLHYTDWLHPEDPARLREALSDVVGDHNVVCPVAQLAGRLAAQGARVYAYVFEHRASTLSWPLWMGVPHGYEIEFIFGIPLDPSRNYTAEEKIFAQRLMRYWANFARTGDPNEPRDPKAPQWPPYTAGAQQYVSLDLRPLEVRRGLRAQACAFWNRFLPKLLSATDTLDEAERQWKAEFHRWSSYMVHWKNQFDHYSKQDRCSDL
Sequence of Beta-secretase 1 (Homo sapiens) (P56817 whole entry): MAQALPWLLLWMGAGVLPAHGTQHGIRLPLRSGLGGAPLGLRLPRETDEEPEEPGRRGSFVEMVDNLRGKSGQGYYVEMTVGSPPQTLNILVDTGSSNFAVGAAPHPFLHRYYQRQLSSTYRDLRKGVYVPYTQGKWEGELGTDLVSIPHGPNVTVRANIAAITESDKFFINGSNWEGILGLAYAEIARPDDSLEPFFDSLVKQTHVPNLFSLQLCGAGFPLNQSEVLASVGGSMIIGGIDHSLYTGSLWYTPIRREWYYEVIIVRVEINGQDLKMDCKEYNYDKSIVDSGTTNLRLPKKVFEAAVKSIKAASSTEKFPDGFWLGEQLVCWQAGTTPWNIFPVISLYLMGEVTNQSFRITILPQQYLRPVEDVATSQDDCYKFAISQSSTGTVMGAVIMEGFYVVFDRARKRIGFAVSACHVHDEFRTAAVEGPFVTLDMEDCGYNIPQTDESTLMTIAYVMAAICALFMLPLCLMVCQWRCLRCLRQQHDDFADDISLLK
Sequence of Acetylcholinesterase (Electrophorus electricus) (O42275 24-633 limits assumed): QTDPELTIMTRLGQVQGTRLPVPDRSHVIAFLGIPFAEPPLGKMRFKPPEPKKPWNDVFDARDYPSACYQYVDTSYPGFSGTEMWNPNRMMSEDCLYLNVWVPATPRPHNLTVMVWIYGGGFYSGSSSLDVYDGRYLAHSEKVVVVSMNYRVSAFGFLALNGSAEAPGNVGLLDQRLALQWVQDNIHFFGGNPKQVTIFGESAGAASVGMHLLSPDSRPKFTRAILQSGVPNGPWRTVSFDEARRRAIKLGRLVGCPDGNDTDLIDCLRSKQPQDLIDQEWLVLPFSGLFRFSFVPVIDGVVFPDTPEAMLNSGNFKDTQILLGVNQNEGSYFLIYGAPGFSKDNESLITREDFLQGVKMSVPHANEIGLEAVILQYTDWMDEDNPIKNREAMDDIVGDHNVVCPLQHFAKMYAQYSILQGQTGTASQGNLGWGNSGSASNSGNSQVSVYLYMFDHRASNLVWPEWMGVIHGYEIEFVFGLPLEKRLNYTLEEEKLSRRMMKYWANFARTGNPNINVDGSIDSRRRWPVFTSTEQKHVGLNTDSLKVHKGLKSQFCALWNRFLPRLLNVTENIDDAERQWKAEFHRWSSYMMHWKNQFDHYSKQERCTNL

**Q.** What does the source list for `COc1cc(CNC(=O)CCCCCNc2c3c(nc4cc(Cl)ccc24)CC2C=C(C)CC3C2)ccc1O` (stereo unspecified)?
**A.** Papp [1]: 14.9 ×10⁻⁶ cm/s; IC50 [2]: 62600 nM; inhibition [3]: 34.3%; IC50 (Cholinesterase [4]): 70 nM; IC50 (Acetylcholinesterase): 4.35 nM; Ratio IC50 [5]: 16.1

**Q.** For `COc1cc(CNC(=O)CCCC/C=C/CCCNc2c3c(nc4cc(Cl)ccc24)CC2C=C(C)CC3C2)ccc1O` (stereo unspecified), which Papp [1] is on record?
**A.** 22.3 ×10⁻⁶ cm/s

**Q.** What about the IC50 [2] of the same molecule?
**A.** 54600 nM

**Q.** And the inhibition [3]?
**A.** 21.6%

**Q.** What about the IC50 (Cholinesterase [4]) of the same molecule?
**A.** 53.1 nM

**Q.** What about the IC50 (Acetylcholinesterase) of the same molecule?
**A.** 5.64 nM

**Q.** And the Ratio IC50 [5]?
**A.** 9.4

**Q.** What does the source list for `COc1cc(CNC(=O)c2ccc(CNc3c4c(nc5cc(Cl)ccc35)CC3C=C(C)CC4C3)cc2)ccc1O` (stereo unspecified)?
**A.** Papp [1]: 14.3 ×10⁻⁶ cm/s; IC50 [2]: 71400 nM; inhibition [3]: inactive; IC50 (Cholinesterase [4]): 290 nM; IC50 (Acetylcholinesterase): 24.9 nM; Ratio IC50 [5]: 11.6

**Q.** Which results are given for `COc1cc(CNC(=O)CCCCCCCCNc2c3c(nc4cc(Cl)ccc24)CC2C=C(C)CC3C2)ccc1O` (stereo unspecified)?
**A.** Papp [1]: 21.8 ×10⁻⁶ cm/s; IC50 [2]: 64600 nM; inhibition [3]: 23.7%; IC50 (Cholinesterase [4]): 36.1 nM; IC50 (Acetylcholinesterase): 2.94 nM; Ratio IC50 [5]: 12.3

**Q.** With `COc1cc(CNC(=O)CCCCCCCNc2c3c(nc4cc(Cl)ccc24)CC2C=C(C)CC3C2)ccc1O` (stereo unspecified) as the molecule, how does the Papp [1] read?
**A.** 20.1 ×10⁻⁶ cm/s

**Q.** And the IC50 [2]?
**A.** 70800 nM

**Q.** What about the inhibition [3] of the same molecule?
**A.** 3.6%

**Q.** And the IC50 (Cholinesterase [4])?
**A.** 51.8 nM

**Q.** And the IC50 (Acetylcholinesterase)?
**A.** 1.94 nM

**Q.** What about the Ratio IC50 [5] of the same molecule?
**A.** 26.7

**Q.** With `COc1cc(CNC(=O)CCCCNc2c3c(nc4cc(Cl)ccc24)CC2C=C(C)CC3C2)ccc1O` (stereo unspecified) as the molecule, how does the Papp [1] read?
**A.** 11.5 ×10⁻⁶ cm/s

**Q.** What about the IC50 [2] of the same molecule?
**A.** 68500 nM

**Q.** And the inhibition [3]?
**A.** 55.6%

**Q.** What about the IC50 (Cholinesterase [4]) of the same molecule?
**A.** 52.2 nM

**Q.** And the IC50 (Acetylcholinesterase)?
**A.** 5.48 nM

**Q.** What about the Ratio IC50 [5] of the same molecule?
**A.** 9.5

**Q.** For `COc1cc2c(cc1OC)C(=O)C(CC1CCN(Cc3ccccc3)CC1)C2` (stereo unspecified) [DONEPEZIL], which concentration at 336 h [6] is on record?
**A.** 6460 ng/mL

**Q.** What about the concentration at 336 h [7] of the same molecule?
**A.** 6130 ng/g

**Q.** What does the source list for `COc1cc(CNC(=O)CCCC/C=C/CNc2c3c(nc4cc(Cl)ccc24)CC2C=C(C)CC3C2)ccc1O` (stereo unspecified)?
**A.** Papp [1]: 16.8 ×10⁻⁶ cm/s; IC50 [2]: 31700 nM; inhibition [3]: inactive; IC50 (Cholinesterase [4]): 78.1 nM; IC50 (Acetylcholinesterase): 4.41 nM; Ratio IC50 [5]: 17.7

**Q.** With `CC1=CC2Cc3nc4cc(Cl)ccc4c(N)c3C(C1)C2` (stereo unspecified) as the molecule, how does the inhibition [8] read?
**A.** 14%

**Q.** Which Activity [9] does the source give for `COc1cc(CNC(=O)CCCC/C=C/C(C)C)ccc1O` [CAPSAICIN] here?
**A.** 11%

**Q.** And the Papp [1]?
**A.** 10.3 ×10⁻⁶ cm/s

**Q.** And the IC50 [2]?
**A.** 50300 nM

**Q.** And the inhibition [3]?
**A.** inactive

**Q.** What about the inhibition (Cholinesterase [10]) of the same molecule?
**A.** 20%

**Q.** What about the IC50 (Acetylcholinesterase) of the same molecule?
**A.** > 200000 nM
